# Source: ChEMBL document CHEMBL4706489, “Hydrogen sulfide releasing oridonin derivatives induce apoptosis through extrinsic and intrinsic pathways” (Eur J Med Chem, 2020)
# Calls of active or inactive are those of the source. No cut-off for these calls is given here.
# Tests used:
# [1] = tested on: HepG2; experiment: Induction of apoptosis in human HepG2 cells assessed as necrotic cells at 0.5 uM after 48 hrs by annexin V FITC and propidium iodide staining based flow cytometric analysis (reference value: 0.89%); type: functional
# [2] = tested on: K562; experiment: Induction of apoptosis in human K562 cells assessed as increase in DR5 protein expression at 1 uM after 24 hrs by chemiluminescence based apoptosis array method; type: functional, cell-based
# Summary of the method: (§1)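 K562 cells were treated with 1 test agent for 24 h. Diluted total-cell lysates were applied to a human apoptosis antibody array covering 35 apoptosis-related proteins for 24 h. Unbound protein was washed off, and arrays were probed with a biotinylated detection antibody for 1 h. Relative expression was read from chemiluminescent signal by digital imaging.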
# [3] = tested on: K562; experiment: Induction of cell cycle arrest in human K562 cells assessed as accumulation at G2 phase at 0.5 uM after 48 hrs by propidium iodide staining based flow cytometric analysis (reference value: 10.96 to 12.03%); type: functional
# [4] = tested on: K562; experiment: Induction of apoptosis in human K562 cells assessed as early apoptotic cells at 0.5 uM after 48 hrs by annexin V FITC and propidium iodide staining based flow cytometric analysis (reference value: 2.13%); type: functional
# [5] = tested on: K562; experiment: Induction of apoptosis in human K562 cells assessed as chromatin shrinking after 24 to 48 hrs by Hoechst 33258 staining based fluorescence microscopic method; type: functional, cell-based; conditions: dose 1-4 µM, time 24-48 hrs
# Summary of the method: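 K562 cells were exposed to 1.0, 2.0 or 4.0 test agent, with DMSO as vehicle control, for 24 h and 48 h. They were harvested, washed twice in PBS and stained with Hoechst 33258 (0.5 mg/mL in PBS) for 30 min in darkness. Slides were viewed by fluorescence microscopy with a DAPI filter. Three random fields of about 200 nuclei per sample were scored as % apoptotic nuclei. Three independent experiments.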
# [6] = tested on: HepG2; experiment: Induction of apoptosis in human HepG2 cells assessed as viable cells at 2 uM after 48 hrs by annexin V FITC and propidium iodide staining based flow cytometric analysis (reference value: 93.5%); type: functional; conditions: read-out: Activity
# [7] = tested on: K562; experiment: Induction of cell cycle arrest in human K562 cells assessed as accumulation at G1 phase at 1 uM after 48 hrs by propidium iodide staining based flow cytometric analysis (reference value: 43.24 to 43.37%); type: functional
# [8] = tested on: HepG2; experiment: Induction of cell cycle arrest in human HepG2 cells assessed as accumulation at G2 phase at 2 uM after 48 hrs by propidium iodide staining based flow cytometric analysis (reference value: 16.48 to 16.97%); type: functional
# [9] = tested on: K562; experiment: Induction of apoptosis in human K562 cells assessed as decrease in survivin protein expression at 1 uM after 24 hrs by chemiluminescence based apoptosis array method; type: functional, cell-based; summary of the method: as §1
# [10] = tested on: K562; experiment: Induction of apoptosis in human K562 cells assessed as necrotic cells at 0.5 uM after 48 hrs by annexin V FITC and propidium iodide staining based flow cytometric analysis (reference value: 0.69%); type: functional
smiles,measurement,setting,value
C=C1C(=O)[C@]23[C@H](OC(=O)CCC(=O)OCCCCCCOc4ccc(-c5cc(=S)ss5)cc4)[C@H]1CC[C@H]2[C@@]12CO[C@@]3(O)[C@@H](O)[C@@H]1C(C)(C)CC[C@@H]2OC(C)=O,Activity,[1],2.7%
same,Activity,[2],Active
same,Activity,[3],11.07%
same,Activity,[4],7.1%
same,Activity,[5],Dose-dependent effect
same,viability at 2 µM,[6],31.5%
same,Activity,[7],34.14%
same,Activity,[8],6.6%
same,Activity,[9],Active
same,Activity,[10],1.1%
